Measured values taken from ChEMBL document CHEMBL1158412, “Novel pyridopyrimidine derivatives as inhibitors of stable toxin a (STa) induced cGMP synthesis” (Bioorg Med Chem Lett, 2009).

Assays:
[1] = test system: T84; test: Inhibition of Escherichia coli heat stable toxin A-stimulated cGMP accumulation in human T84 cells at 50 uM pretreated 10 mins before 250 nM toxin challenge measured after 10 mins of induction by ELISA; format: cell-based
Method in brief: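 T84 cells preincubated 10 min with test compound, then left unstimulated (basal) or stimulated with 250 nM STa for 10 min; cGMP extracted and quantified by ELISA. Each plate included a vehicle control, and percent inhibition was calculated per plate.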

[2] = Inhibition of Escherichia coli heat stable toxin A-stimulated cGMP accumulation in human T84 cells pretreated 10 mins before 1 nM toxin challenge measured after 10 mins of induction by ELISA; format: cell-based

Structure (SMILES)	inhibition [1] [%]	IC50 [2] [µM]
Cn1c2c(c(=O)n(C)c1=O)C(c1ccc(F)c(F)c1F)C1=C(CC(c3ccco3)CC1=O)N2 (centres undefined)	-3	–
Cn1c2c(c(=O)n(C)c1=O)C(c1ccccc1)C1=C(N2)c2ccccc2C1=O (centres undefined)	7	–
Cn1c2c(c(=O)[nH]c1=O)C(c1cc(C(F)(F)F)cc(C(F)(F)F)c1)C1=C(N2)c2ccccc2C1=O (centres undefined)	19	–
Cn1c2c(c(=O)n(C)c1=O)C(c1ccc(F)c(F)c1F)C1=C(N2)c2ccccc2C1=O (centres undefined)	62	–
CC1=C(C(=O)Nc2ccccc2)C(c2cc(C(F)(F)F)cc(C(F)(F)F)c2)c2c(n(C)c(=O)n(C)c2=O)N1 (centres undefined)	22	–
Cn1c2c(c(=O)n(C)c1=O)C(c1cccc(Br)c1)C1=C(CC(c3ccco3)CC1=O)N2 (centres undefined)	2	–
Cn1c2c(c(=O)n(C)c1=O)C(c1cccc(C(F)(F)F)c1)C1=C(N2)c2ccccc2C1=O (centres undefined)	73	–
CC1=C(C(=O)Nc2nccs2)C(c2cccc(Br)c2)c2c(n(C)c(=O)n(C)c2=O)N1 (centres undefined)	11	–
Cn1c2c(c(=O)n(C)c1=O)C(c1cccc(C#N)c1)C1=C(N2)c2ccccc2C1=O (centres undefined)	23	–
Cn1c2c(c(=O)n(C)c1=O)C(c1cccc(F)c1)C1=C(N2)c2ccccc2C1=O (centres undefined)	63	–
O=C1C2=C(Nc3[nH]c(=O)[nH]c(=O)c3C2c2cc(C(F)(F)F)cc(C(F)(F)F)c2)c2ccccc21 (centres undefined)	56	–
Cn1c2c(c(=O)n(C)c1=O)C(c1cccc(C(F)(F)F)c1F)C1=C(N2)c2ccccc2C1=O (centres undefined)	80	–
O=C1C2=C(Nc3[nH]nc(-c4ccsc4)c3C2c2cc(C(F)(F)F)cc(C(F)(F)F)c2)c2ccccc21 (centres undefined)	-2	–
Cn1c2c(c(=O)n(C)c1=O)C(c1cc(F)cc(C(F)(F)F)c1)C1=C(N2)c2ccccc2C1=O (centres undefined)	93	3.4
CC(C)C(=O)N1C2=C(C(=O)c3ccccc32)C(c2ccc(Cl)cc2)c2c1n(C)c(=O)n(C)c2=O (centres undefined)	22	–
Cn1c(=O)c2c(-c3cccc(Br)c3)c3c(nc2n(C)c1=O)-c1ccccc1C3=O	2	–
Cn1c2c(c(=O)[nH]c1=O)C(c1cc(F)cc(C(F)(F)F)c1)C1=C(N2)c2ccccc2C1=O (centres undefined)	-6	–
COc1cc(C2C3=C(Nc4c2c(=O)n(C)c(=O)n4C)c2ccccc2C3=O)ccc1O (centres undefined)	29	–
Cn1c2c(c(=O)[nH]c1=O)C(c1cccc(Br)c1)C1=C(N2)c2ccccc2C1=O (centres undefined)	1	–
Cn1c2c(c(=O)n(C)c1=O)C(c1cccc(Br)c1)C1=C(N2)c2ccccc2C1=O (centres undefined)	86	9.6
Cn1c2c(c(=O)n(C)c1=O)C(c1cccc(Br)c1)C1=C(CCC1=O)N2 (centres undefined)	56	–
Cn1c2c(c(=O)n(C)c1=O)C(c1cc(F)cc(F)c1)C1=C(N2)c2ccccc2C1=O (centres undefined)	63	–
CC1=C(C(N)=O)C(c2cc(C(F)(F)F)cc(C(F)(F)F)c2)c2c(n(C)c(=O)n(C)c2=O)N1 (centres undefined)	8	–
Cn1c2c(c(=O)n(C)c1=O)C(c1cc(C(F)(F)F)cc(C(F)(F)F)c1)C1=C(N2)c2ccccc2C1=O (centres undefined)	93	2.5
Cn1c2c(c(=O)n(C)c1=O)C(c1ccc(O)c(O)c1)C1=C(N2)c2ccccc2C1=O (centres undefined)	26	–
Cn1c2c(c(=O)n(C)c1=O)C(c1cc(F)cc(F)c1F)C1=C(N2)c2ccccc2C1=O (centres undefined)	42	–
